ChEMBL document CHEMBL1629485, “Lead identification of conformationally restricted β-lactam type combretastatin analogues: synthesis, antiproliferative activity and tubulin targeting effects” (Eur J Med Chem, 2010)

How the values were obtained:
MDA-MB-231 [1] = assay: Cytotoxicity against estrogen receptor deficient human MDA-MB-231 cells assessed as LDH release at 10 uM; format: functional
Procedure, shortened: (§1)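 After compound treatment, LDH was measured with a commercial LDH kit. Result is % cell lysis at 10 μM compound.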

MCF7 [2] = assay: Cytotoxicity against human MCF7 cells expressing estrogen receptor assessed as LDH release at 10 uM; format: functional; procedure, shortened: as §1
MCF7 [3] = assay: Antiproliferative activity against human MCF7 cells expressing estrogen receptor after 72 hrs by MTT assay; format: functional, cell-based; conditions: MCF7, 72 h
MDA-MB-231 [4] = assay: Antiproliferative activity against estrogen receptor deficient human MDA-MB-231 cells after 72 hrs by MTT assay; format: functional, cell-based; conditions: MDA-MB-231, 72 h
Procedure, shortened: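 MCF-7 grown in Eagle's MEM with 10% FBS, 2 mM L-glutamine, penicillin/streptomycin and 1% non-essential amino acids; MDA-MB-231 grown in DMEM with 10% FBS, 2 mM L-glutamine and penicillin/streptomycin. Seeded at 2.5 × 10⁴ cells/mL, 24 h at 37 °C. Ethanol-stock compound, 1 nM–100 μM, 72 h, ethanol 1% v/v vehicle. MTT at 1 mg/mL final, 2 h dark, 37 °C, DMSO solubilised. Viability vs untreated control. IC50 is mean of three experiments in triplicate.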

SMILES | Activity (MDA-MB-231 [1]) [%] | Activity (MCF7 [2]) [%] | IC50 (MCF7 [3]) [nM] | IC50 (MDA-MB-231 [4]) [nM]
COc1ccc(N2C(=O)CC2c2cc(OC)c(OC)c(OC)c2)cc1O (configuration not stated) | 6.6 | 2.3 | 250 | 270
COc1ccc(C2C(C)C(=O)N2c2cc(OC)c(OC)c(OC)c2)cc1O (configuration not stated) | 25 | 15 | 10 | 47
COc1ccc(C2N(c3cc(OC)c(OC)c(OC)c3)C(=O)C2(C)C)cc1O (configuration not stated) | 20 | 12 | 130 | 1670
COc1ccc(N2C(=O)C(C)C2c2cc(OC)c(OC)c(OC)c2)cc1O (configuration not stated) | 0 | 17 | 2960 | 13000
COc1ccc(N2C(=O)C(C)(C)C2c2cc(OC)c(OC)c(OC)c2)cc1O (configuration not stated) | 12.1 | 11.5 | 4040 | 3190
COc1cc(N2C(=O)CC2c2ccc(F)cc2)cc(OC)c1OC (configuration not stated) | 6.3 | 0 | 26000 | 26000
COc1cc(OC)c(C2CC(=O)N2c2cc(OC)c(OC)c(OC)c2)cc1OC (configuration not stated) | 0 | 2.2 | 63700 | 38500
COc1ccc(C2CC(=O)N2c2cc(OC)c(OC)c(OC)c2)cc1 (configuration not stated) | 1.1 | 1.5 | 39 | 210
COc1ccc(C2C(C)C(=O)N2c2cc(OC)c(OC)c(OC)c2)cc1 (configuration not stated) | 4.5 | 5.7 | 47 | 127
COc1ccc(C2N(c3cc(OC)c(OC)c(OC)c3)C(=O)C2(C)C)cc1 (configuration not stated) | 16 | 12 | 265 | 1150
COc1cc(C2CC(=O)N2c2cc(OC)c(OC)c(OC)c2)cc(OC)c1OC (configuration not stated) | 0 | 1.9 | 168000 | 94400
COc1cc(N2C(=O)CC2c2ccc(OC)c(OC)c2OC)cc(OC)c1OC (configuration not stated) | 9 | 8 | 310 | 2830
COc1ccc(C2CC(=O)N2c2cc(OC)c(OC)c(OC)c2)cc1OC (configuration not stated) | 15 | 5 | 1640 | 970
COc1ccc(C2C(C)C(=O)N2c2cc(OC)c(OC)c(OC)c2)cc1OC (configuration not stated) | 6.1 | 7.5 | 2960 | 8840
COc1ccc(C2N(c3cc(OC)c(OC)c(OC)c3)C(=O)C2(C)C)cc1OC (configuration not stated) | 12 | 14 | 344 | 1460
COc1cc(N2C(=O)CC2c2cccs2)cc(OC)c1OC (configuration not stated) | 15 | 20 | 21600 | 34500
COc1ccc2cc(C3CC(=O)N3c3cc(OC)c(OC)c(OC)c3)ccc2c1 (configuration not stated) | 18 | 13.5 | 1510 | 13200
COc1ccc(C2CC(=S)N2c2cc(OC)c(OC)c(OC)c2)cc1 (configuration not stated) | 3 | 16 | 1120 | 4500
COc1ccc(C2C(C)C(=S)N2c2cc(OC)c(OC)c(OC)c2)cc1 (configuration not stated) | 5.1 | 3.2 | 890 | 9260
COc1ccc(C2N(c3cc(OC)c(OC)c(OC)c3)C(=S)C2(C)C)cc1 (configuration not stated) | 8 | 5.5 | 350 | 1330
COc1ccc(/C=C\c2cc(OC)c(OC)c(OC)c2)cc1O [COMBRETASTATIN A4] | 4.3 | 5.6 |  | 
